Laboratory results published in ChEMBL document CHEMBL2034933, “New quinazolinone-pyrimidine hybrids: synthesis, anti-inflammatory, and ulcerogenicity studies” (Eur J Med Chem, 2012).

What was measured:
Rattus norvegicus [1] = assay: Antiinflammatory activity in albino rat assessed as inhibition of carrageenan-induced paw edema at 100 mg/kg, po administered 1 hr prior to carrageenan-challenge measured after 0.5 hrs; format: functional
Method in brief: (§1)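 Adult albino rats of both sexes (120–150 g), pre-hydrated with 3 ml water by gavage, five per group. Test agents suspended in distilled water with a few drops of Tween 80, given orally 1 h before sub-plantar injection of 50 µl 1% carrageenan into the right hind paw. Dial-gauge paw thickness taken at 0.5, 1, 2 and 3 h, with the left paw as reference. % inhibition = (Wc−Wt)/Wc × 100 against saline/Tween 80 controls.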

Rattus norvegicus [2] = assay: Antiinflammatory activity in albino rat assessed as inhibition of carrageenan-induced paw edema at 100 mg/kg, po administered 1 hr prior to carrageenan-challenge measured after 3 hrs; format: functional; method in brief: as §1
Ovis aries = species on record: Ovis aries; assay: Selectivity ratio of IC50 for ovine COX2 to ovine COX1
Method in brief: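 Ovine COX-1 and COX-2 inhibition measured with a commercial COX inhibitor screening kit following the Gierse et al. method. Selectivity expressed as the ratio IC50(COX-2)/IC50(COX-1).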

Rattus norvegicus [3] = assay: Antiinflammatory activity in albino rat assessed as inhibition of carrageenan-induced paw edema at 100 mg/kg, po administered 1 hr prior to carrageenan-challenge measured after 2 hrs; format: functional; method in brief: as §1
Rattus norvegicus [4] = assay: Antiinflammatory activity in po dosed albino rat assessed as inhibition of carrageenan-induced paw edema administered 1 hr prior to carrageenan-challenge relative to diclophenac; format: functional
Rattus norvegicus [5] = assay: Antiinflammatory activity in albino rat assessed as inhibition of carrageenan-induced paw edema at 200 mg/kg, po administered 1 hr prior to carrageenan-challenge measured after 3 hrs; format: functional
Method in brief: (§2)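 Carrageenan rat paw oedema (albino rats of both sexes, 120–150 g), oral dosing in Tween 80 suspension 1 h before 50 µl 1% carrageenan sub-plantar injection. Inhibition read at 3 h over a three-dose series (50, 100, 200 mg/kg for test agents; 20, 50, 100 mg/kg for diclofenac sodium). IC50 given in mg/kg and µmol/kg.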

Rattus norvegicus [6] = assay: Antiinflammatory activity in albino rat assessed as inhibition of carrageenan-induced paw edema at 100 mg/kg, po administered 1 hr prior to carrageenan-challenge measured after 1 hr; format: functional; method in brief: as §1
Rattus norvegicus [7] = assay: Antiinflammatory activity in albino rat assessed as inhibition of carrageenan-induced paw edema at 50 mg/kg, po administered 1 hr prior to carrageenan-challenge measured after 3 hrs; format: functional; method in brief: as §1
Rattus norvegicus [8] = assay: Antiinflammatory activity in po dosed albino rat assessed as inhibition of carrageenan-induced paw edema administered 1 hr prior to carrageenan-challenge measured after 3 hrs; format: functional, organism-based; method in brief: as §2
Rattus norvegicus [9] = assay: Ulcerogenic activity in fasted albino rat assessed as ulcer index at 100 mg/kg po administered qd for 3 days measured on day 4; format: toxicity, organism-based; design: dose 100 mg/kg, route oral; details: in vivo, 72 h
Method in brief: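 Albino rats of both sexes (120–150 g), five per group, fasted 20 h, then dosed orally in 1% Tween (test agents 100 mg/kg, celecoxib and diclofenac sodium 50 mg/kg). Feeding cycle: 2 h fast, 2 h feed, 20 h fast, repeated with doses on days 2 and 3. Ulcers scored 0–4. Ulcer index = %incidence/10 + mean ulcer number + mean severity.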

| SMILES | inhibition in vivo at 100 mg/kg (Rattus norvegicus [1]) | inhibition in vivo at 100 mg/kg (Rattus norvegicus [2]) | Ratio IC50 (Ovis aries) | inhibition in vivo at 100 mg/kg (Rattus norvegicus [3]) | inhibition (INH) (Rattus norvegicus [4]) | inhibition in vivo at 200 mg/kg (Rattus norvegicus [5]) | inhibition in vivo at 100 mg/kg (Rattus norvegicus [6]) | inhibition in vivo at 50 mg/kg (Rattus norvegicus [7]) | IC50 (Rattus norvegicus [8]) | UI (Rattus norvegicus [9]) |
| --- | --- | --- | --- | --- | --- | --- | --- | --- | --- | --- |
| N#Cc1c(Nc2ccc(O)cc2)nc(SCC(=O)Nn2c(COc3ccc(Cl)cc3Cl)nc3ccccc3c2=O)nc1-c1ccc(Cl)cc1 | 71.2% | 91.2% | 0.4 | 91.2% | >90% | 96.5% | 90.9% | 61.4% | 83.36 mg/kg | 14.43 |
| N#Cc1c(-c2ccc(Cl)cc2)nc(SCC(=O)Nn2c(COc3ccc(Cl)cc3Cl)nc3ccccc3c2=O)[nH]c1=O | 61.5% | 64.9% | – | 64.9% | – | – | 63.6% | – | – | – |
| N#Cc1c(Nc2ccc(Cl)cc2)nc(SCC(=O)Nn2c(COc3ccc(Cl)cc3Cl)nc3ccccc3c2=O)nc1-c1ccc(O)cc1 | 65.4% | 79% | – | 77.2% | – | – | 72.7% | – | – | 12.08 |
| N#Cc1c(Nc2ccccc2)nc(SCC(=O)Nn2c(COc3ccc(Cl)cc3Cl)nc3ccccc3c2=O)nc1-c1ccc(O)cc1 | 90.4% | 91.2% | 0.44 | 91.2% | >90% | 96.5% | 90.9% | 77.2% | 81.31 mg/kg | 11.38 |
| N#Cc1c(Nc2ccc(Cl)cc2)nc(SCC(=O)Nn2c(COc3ccc(Cl)cc3Cl)nc3ccccc3c2=O)nc1-c1ccc(Cl)cc1 | 46.1% | 64.9% | – | 61.4% | – | – | 54.5% | – | – | – |
| N#Cc1c(Cl)nc(SCC(=O)Nn2c(COc3ccc(Cl)cc3Cl)nc3ccccc3c2=O)nc1-c1ccc(O)cc1 | 67.3% | 73.7% | – | 73.7% | – | – | 72.7% | – | – | – |
| N#Cc1c(-c2ccccc2)nc(SCC(=O)Nn2c(COc3ccc(Cl)cc3Cl)nc3ccccc3c2=O)[nH]c1=O | 80.8% | 86% | 20.6 | 86% | >90% | 91.2% | 81.8% | 68.4% | 86.74 mg/kg | 14.4 |
| N#Cc1c(-c2ccc(O)cc2)nc(SCC(=O)Nn2c(COc3ccc(Cl)cc3Cl)nc3ccccc3c2=O)[nH]c1=O | 61.5% | 68.4% | – | 68.4% | – | – | 63.6% | – | – | – |
| O=C(CSc1nc(-c2ccccc2)c(C(=O)O)c(=O)[nH]1)Nn1c(COc2ccc(Cl)cc2Cl)nc2ccccc2c1=O | 61.5% | 64.9% | – | 68.4% | – | – | 69.1% | – | – | – |
| N#Cc1c(-c2ccc(O)cc2)nc(SCC(=O)Nn2c(COc3ccc(Cl)cc3Cl)nc3ccccc3c2=O)n(Cc2ccccc2)c1=O | 51.9% | 61.4% | – | 56.1% | – | – | 54.5% | – | – | – |
| N#Cc1c(Nc2ccccc2)nc(SCC(=O)Nn2c(COc3ccc(Cl)cc3Cl)nc3ccccc3c2=O)nc1-c1ccccc1 | 71.2% | 78.1% | – | 78.1% | – | – | 77.3% | – | – | 13.26 |
| N#Cc1c(Nc2ccc(Cl)cc2)nc(SCC(=O)Nn2c(COc3ccc(Cl)cc3Cl)nc3ccccc3c2=O)nc1-c1ccccc1 | 51.9% | 59.6% | – | 57.9% | – | – | 54.5% | – | – | – |
| N#Cc1c(Nc2ccc(O)cc2)nc(SCC(=O)Nn2c(COc3ccc(Cl)cc3Cl)nc3ccccc3c2=O)nc1-c1ccc(O)cc1 | 80.8% | 86.8% | 7.3 | 86.8% | >90% | 91.2% | 86.4% | 56.1% | 88.27 mg/kg | 14.22 |
| O=C(CSc1nc(-c2ccc(O)cc2)c(C(=O)O)c(=O)[nH]1)Nn1c(COc2ccc(Cl)cc2Cl)nc2ccccc2c1=O | 32.7% | 38.6% | – | 38.6% | – | – | 36.4% | – | – | – |
| N#Cc1c(Nc2ccc(O)cc2)nc(SCC(=O)Nn2c(COc3ccc(Cl)cc3Cl)nc3ccccc3c2=O)nc1-c1ccccc1 | 61.5% | 59.6% | – | 59.6% | – | – | 72.7% | – | – | – |
| Cn1c(SCC(=O)Nn2c(COc3ccc(Cl)cc3Cl)nc3ccccc3c2=O)nc(-c2ccccc2)c(C#N)c1=O | 51.9% | 59.6% | – | 59.6% | – | – | 54.5% | – | – | – |
| N#Cc1c(Cl)nc(SCC(=O)Nn2c(COc3ccc(Cl)cc3Cl)nc3ccccc3c2=O)nc1-c1ccccc1 | 53.9% | 68.4% | – | 66.7% | – | – | 60% | – | – | – |
| N#Cc1c(Nc2ccccc2)nc(SCC(=O)Nn2c(COc3ccc(Cl)cc3Cl)nc3ccccc3c2=O)nc1-c1ccc(Cl)cc1 | 36.5% | 56.1% | – | 50.9% | – | – | 43.6% | – | – | – |
| N#Cc1c(-c2ccccc2)nc(SCC(=O)Nn2c(COc3ccc(Cl)cc3Cl)nc3ccccc3c2=O)n(Cc2ccccc2)c1=O | 76% | 79% | – | 79% | – | – | 77.3% | – | – | 10.9 |
| N#Cc1c(-c2ccc(Cl)cc2)nc(SCC(=O)Nn2c(COc3ccc(Cl)cc3Cl)nc3ccccc3c2=O)n(Cc2ccccc2)c1=O | 61.5% | 77.2% | – | 77.2% | – | – | 72.7% | – | – | 11.3 |
| N#Cc1c(Cl)nc(SCC(=O)Nn2c(COc3ccc(Cl)cc3Cl)nc3ccccc3c2=O)nc1-c1ccc(Cl)cc1 | 61.5% | 68.4% | – | 68.4% | – | – | 63.6% | – | – | – |
| O=C(CSc1nc(-c2ccc(Cl)cc2)c(C(=O)O)c(=O)[nH]1)Nn1c(COc2ccc(Cl)cc2Cl)nc2ccccc2c1=O | 51.9% | 61.4% | – | 61.4% | – | – | 58.2% | – | – | – |
| Cn1c(SCC(=O)Nn2c(COc3ccc(Cl)cc3Cl)nc3ccccc3c2=O)nc(-c2ccc(Cl)cc2)c(C#N)c1=O | 80.8% | 73.7% | – | 73.7% | – | – | 76.4% | – | – | – |
